# Measurements: ChEMBL document CHEMBL1932986, “Synthesis and in vitro antimycobacterial activity of compounds derived from (R)- and (S)-2-amino-1-butanol - The crucial role of the configuration” (Eur J Med Chem, 2012)
# Columns and labels:
# Assay type in all cases: functional
# Escherichia coli [1] = experiment: Antibacterial activity against Escherichia coli ATCC 8739 at 5 mg/ml after 24 hrs by agar diffusion test; details: ATCC 8739, 24 h, read-out: DIZ
# Procedure, shortened: (§1)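 Agar diffusion: wells in agar filled with […] DMSO solution of compound at various concentrations; diameter of clear zone around application point measured. Bacteria grown 24 h at 37 °C on nutrient agar. Compounds first screened at 50 mg/ml; those active then tested at lower concentrations. Bracketed value = lowest concentration (mg/ml) giving zone >11 mm, reported only if activity retained at ≤1.25 mg/ml.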
# Priestia megaterium [2] = experiment: Antibacterial activity against Bacillus megaterium NRRL 1353895 at 1 mg/ml after 24 hrs by agar diffusion test; details: NRRL 1353895, 24 h, read-out: DIZ; procedure, shortened: as §1
# Escherichia coli [3] = experiment: Antibacterial activity against Escherichia coli ATCC 8739 at 25 mg/ml after 24 hrs by agar diffusion test; details: ATCC 8739, 24 h, read-out: DIZ; procedure, shortened: as §1
# Acinetobacter johnsonii [4] = experiment: Antibacterial activity against Acinetobacter johnsonii ATCC 17909 at 5 mg/ml after 24 hrs by agar diffusion test; details: ATCC 17909, 24 h, read-out: DIZ; procedure, shortened: as §1
# Escherichia coli [5] = experiment: Antibacterial activity against Escherichia coli ATCC 8739 at 1 mg/ml after 24 hrs by agar diffusion test; details: ATCC 8739, 24 h, read-out: DIZ; procedure, shortened: as §1
# Micrococcus luteus [6] = experiment: Antibacterial activity against Sarcina lutea ATCC 9341 at 1 mg/ml after 24 hrs by agar diffusion test; details: ATCC 9341, 24 h, read-out: DIZ; procedure, shortened: as §1
# Bacillus [7] = experiment: Antibacterial activity against Bacillus idosus B 241 at 25 mg/ml after 24 hrs by agar diffusion test; details: B 241, 24 h, read-out: DIZ; procedure, shortened: as §1
# Acinetobacter johnsonii [8] = experiment: Antibacterial activity against Acinetobacter johnsonii ATCC 17909 at 25 mg/ml after 24 hrs by agar diffusion test; details: ATCC 17909, 24 h, read-out: DIZ; procedure, shortened: as §1
# Bacillus subtilis [9] = experiment: Antibacterial activity against Bacillus subtilis ATCC 6633 at 1 mg/ml after 24 hrs by agar diffusion test; details: ATCC 6633, 24 h, read-out: DIZ; procedure, shortened: as §1
# Bacillus mycoides [10] = experiment: Antibacterial activity against Bacillus mycoides DSMZ 274 at 1 mg/ml after 24 hrs by agar diffusion test; details: DSMZ 274, 24 h, read-out: DIZ; procedure, shortened: as §1
# Bacillus cereus [11] = experiment: Antibacterial activity against Bacillus cereus ATCC 11778 at 25 mg/ml after 24 hrs by agar diffusion test; details: ATCC 11778, 24 h, read-out: DIZ; procedure, shortened: as §1
# Staphylococcus aureus [12] = experiment: Antibacterial activity against Staphylococcus aureus NRRL B 313 at 5 mg/ml after 24 hrs by agar diffusion test; details: NRRL B 313, 24 h, read-out: DIZ
# Procedure, shortened: (§2)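 Agar diffusion: bacteria grown 24 h at 37 °C on nutrient agar. Wells in the agar are filled with […] of compound solution in DMSO at various concentrations. The diameter of the clear zone around the application point is measured. Bracketed values give the lowest concentration (mg/ml) that produces a zone >11 mm. A first screen is run at 50 mg/ml.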
# Priestia megaterium [13] = experiment: Antibacterial activity against Bacillus megaterium NRRL 1353895 at 25 mg/ml after 24 hrs by agar diffusion test; details: NRRL 1353895, 24 h, read-out: DIZ; procedure, shortened: as §1
# Micrococcus luteus [14] = experiment: Antibacterial activity against Sarcina lutea ATCC 9341 at 25 mg/ml after 24 hrs by agar diffusion test; details: ATCC 9341, 24 h, read-out: DIZ; procedure, shortened: as §2
# Micrococcus luteus [15] = experiment: Antibacterial activity against Micrococcus luteus ATCC 9631 at 1 mg/ml after 24 hrs by agar diffusion test; details: ATCC 9631, 24 h, read-out: DIZ; procedure, shortened: as §1
# Bacillus mycoides [16] = experiment: Antibacterial activity against Bacillus mycoides DSMZ 274 at 25 mg/ml after 24 hrs by agar diffusion test; details: DSMZ 274, 24 h, read-out: DIZ; procedure, shortened: as §1
# Staphylococcus aureus [17] = experiment: Antibacterial activity against Staphylococcus aureus NRRL B 313 at 25 mg/ml after 24 hrs by agar diffusion test; details: NRRL B 313, 24 h, read-out: DIZ; procedure, shortened: as §2
# Micrococcus luteus [18] = experiment: Antibacterial activity against Sarcina lutea ATCC 9341 at 5 mg/ml after 24 hrs by agar diffusion test; details: ATCC 9341, 24 h, read-out: DIZ; procedure, shortened: as §2
# Bacillus [19] = experiment: Antibacterial activity against Bacillus idosus B 241 at 5 mg/ml after 24 hrs by agar diffusion test; details: B 241, 24 h, read-out: DIZ; procedure, shortened: as §1
# Priestia megaterium [20] = experiment: Antibacterial activity against Bacillus megaterium NRRL 1353895 at 5 mg/ml after 24 hrs by agar diffusion test; details: NRRL 1353895, 24 h, read-out: DIZ; procedure, shortened: as §1
# Bacillus cereus [21] = experiment: Antibacterial activity against Bacillus cereus ATCC 11778 at 1 mg/ml after 24 hrs by agar diffusion test; details: ATCC 11778, 24 h, read-out: DIZ; procedure, shortened: as §1
# Micrococcus luteus [22] = experiment: Antibacterial activity against Micrococcus luteus ATCC 9631 at 25 mg/ml after 24 hrs by agar diffusion test; details: ATCC 9631, 24 h, read-out: DIZ; procedure, shortened: as §1
# Bacillus cereus [23] = experiment: Antibacterial activity against Bacillus cereus ATCC 11778 at 5 mg/ml after 24 hrs by agar diffusion test; details: ATCC 11778, 24 h, read-out: DIZ; procedure, shortened: as §1
# Bacillus subtilis [24] = experiment: Antibacterial activity against Bacillus subtilis ATCC 6633 at 25 mg/ml after 24 hrs by agar diffusion test; details: ATCC 6633, 24 h, read-out: DIZ; procedure, shortened: as §1
# Bacillus mycoides [25] = experiment: Antibacterial activity against Bacillus mycoides DSMZ 274 at 5 mg/ml after 24 hrs by agar diffusion test; details: DSMZ 274, 24 h, read-out: DIZ; procedure, shortened: as §1
# Staphylococcus aureus [26] = experiment: Antibacterial activity against Staphylococcus aureus NRRL B 313 at 1 mg/ml after 24 hrs by agar diffusion test; details: NRRL B 313, 24 h, read-out: DIZ
# Procedure, shortened: (§3)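 Agar diffusion: bacteria grown 24 h at 37 °C on nutrient agar; wells cut in the seeded agar are filled with compound solution in DMSO. Read-out is the diameter of the clear zone around the application point.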
# Micrococcus luteus [27] = experiment: Antibacterial activity against Micrococcus luteus ATCC 9631 at 5 mg/ml after 24 hrs by agar diffusion test; details: ATCC 9631, 24 h, read-out: DIZ; procedure, shortened: as §1
# Acinetobacter johnsonii [28] = experiment: Antibacterial activity against Acinetobacter johnsonii ATCC 17909 at 1 mg/ml after 24 hrs by agar diffusion test; details: ATCC 17909, 24 h, read-out: DIZ; procedure, shortened: as §1
# Bacillus subtilis [29] = experiment: Antibacterial activity against Bacillus subtilis ATCC 6633 at 5 mg/ml after 24 hrs by agar diffusion test; details: ATCC 6633, 24 h, read-out: DIZ; procedure, shortened: as §3
# Bacillus [30] = experiment: Antibacterial activity against Bacillus idosus B 241 at 1 mg/ml after 24 hrs by agar diffusion test; details: B 241, 24 h, read-out: DIZ; procedure, shortened: as §1
# Saccharomyces cerevisiae = experiment: Antifungal activity against Saccharomyces cerevisiae ATCC 9763 at 12.5 mg/ml after 72 hrs by agar diffusion test; details: ATCC 9763, 72 h, read-out: DIZ
# Procedure, shortened: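 Agar diffusion: yeasts grown on yeast peptone dextrose agar and fungi on potato dextrose agar. Wells are filled with […] of compound solution in DMSO at various concentrations, and the clear-zone diameter is measured. Bracketed values give the lowest concentration (mg/ml) that produces a zone >11 mm. A first screen is run at 50 mg/ml.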
smiles,measurement,setting,value
CN[C@@H]1[C@H](O[C@H]2[C@H](O[C@H]3[C@H](O)[C@@H](O)[C@H](N=C(N)N)[C@@H](O)[C@@H]3N=C(N)N)O[C@@H](C)[C@]2(O)C=O)O[C@@H](CO)[C@H](O)[C@H]1O [STREPTOMYCIN],zone of inhibition at 5000 µg/mL,Escherichia coli [1],26 mm
same,zone of inhibition at 1000 µg/mL,Priestia megaterium [2],20 mm
same,zone of inhibition at 25000 µg/mL,Escherichia coli [3],35 mm
same,zone of inhibition at 5000 µg/mL,Acinetobacter johnsonii [4],24 mm
same,zone of inhibition at 1000 µg/mL,Escherichia coli [5],23 mm
same,zone of inhibition at 1000 µg/mL,Micrococcus luteus [6],19 mm
same,zone of inhibition at 25000 µg/mL,Bacillus [7],30 mm
same,zone of inhibition at 25000 µg/mL,Acinetobacter johnsonii [8],30 mm
same,zone of inhibition at 1000 µg/mL,Bacillus subtilis [9],25 mm
same,zone of inhibition at 1000 µg/mL,Bacillus mycoides [10],25 mm
same,zone of inhibition at 25000 µg/mL,Bacillus cereus [11],30 mm
same,zone of inhibition at 5000 µg/mL,Staphylococcus aureus [12],26 mm
same,zone of inhibition at 25000 µg/mL,Priestia megaterium [13],30 mm
same,zone of inhibition at 25000 µg/mL,Micrococcus luteus [14],27 mm
same,zone of inhibition at 1000 µg/mL,Micrococcus luteus [15],20 mm
same,zone of inhibition at 25000 µg/mL,Bacillus mycoides [16],35 mm
same,zone of inhibition at 25000 µg/mL,Staphylococcus aureus [17],32 mm
same,zone of inhibition at 5000 µg/mL,Micrococcus luteus [18],22 mm
same,zone of inhibition at 5000 µg/mL,Bacillus [19],27 mm
same,zone of inhibition at 5000 µg/mL,Priestia megaterium [20],25 mm
same,zone of inhibition at 1000 µg/mL,Bacillus cereus [21],23 mm
same,zone of inhibition at 25000 µg/mL,Micrococcus luteus [22],30 mm
same,zone of inhibition at 5000 µg/mL,Bacillus cereus [23],28 mm
same,zone of inhibition at 25000 µg/mL,Bacillus subtilis [24],35 mm
same,zone of inhibition at 5000 µg/mL,Bacillus mycoides [25],30 mm
same,zone of inhibition at 1000 µg/mL,Staphylococcus aureus [26],20 mm
same,zone of inhibition at 5000 µg/mL,Micrococcus luteus [27],25 mm
same,zone of inhibition at 1000 µg/mL,Acinetobacter johnsonii [28],20 mm
same,zone of inhibition at 5000 µg/mL,Bacillus subtilis [29],30 mm
same,zone of inhibition at 1000 µg/mL,Bacillus [30],21 mm
CCC(C)n1ncn(-c2ccc(N3CCN(c4ccc(OCC5COC(Cn6cncn6)(c6ccc(Cl)cc6Cl)O5)cc4)CC3)cc2)c1=O (stereo unspecified) [ITRACONAZOLE],zone of inhibition at 12500 µg/mL,Saccharomyces cerevisiae,30 mm
